Experimental findings from ChEMBL document CHEMBL3227986, “Design of species- or isozyme-specific enzyme inhibitors. 1. Effect of thymidine substituents on affinity for the thymidine site of hamster cytoplasmic thymidine kinase” (J Med Chem, 1979) are described below.

The target in assay [1] is T1, Thymidine kinase, cytosolic (Cricetulus griseus) (UniProt P09768).
T1 sequence (whole entry): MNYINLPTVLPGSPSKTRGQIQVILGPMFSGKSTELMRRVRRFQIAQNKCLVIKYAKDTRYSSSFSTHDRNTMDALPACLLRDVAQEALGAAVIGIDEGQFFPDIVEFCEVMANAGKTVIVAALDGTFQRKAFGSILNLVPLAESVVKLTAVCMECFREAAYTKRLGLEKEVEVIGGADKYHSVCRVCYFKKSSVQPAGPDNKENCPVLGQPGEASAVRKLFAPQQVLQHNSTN
The assay can be described thus: Inhibition of thymidine kinase in BHK21 (C13) cells using thymidine as substrate assessed as formation of TMP at 0.2 mM. The assay is classed as cell-based. As to conditions: Mesocricetus auratus. The essentials:
(§1)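 BHK21(C13) 100000g supernatant in Tris-HCl 0.05 M pH 8.0, ATP 5 mM, MgCl2 2.5 mM, [14C]thymidine 3.6 μM, 10 min at 37 °C. Reaction stopped by boiling; [14C]TMP bound to DEAE-cellulose disks and counted by liquid scintillation, corrected for unincubated blanks.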

Assay [2] addresses T1, Thymidine kinase, cytosolic (Cricetulus griseus). Briefly: Inhibition of thymidine kinase in BHK21 (C13) cells using thymidine as substrate assessed as formation of TMP at 0.1 mM. The assay is classed as cell-based. Particulars: Mesocricetus auratus. The essentials: as §1
The target is the same in assay [3]. Briefly: Activity at thymidine kinase in BHK21 (C13) cells at 400 uM after 30 mins relative to thymidine. It counts as cell-based. Particulars: Mesocricetus auratus. The essentials:
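Radiolabeled thymidine or 2'-deoxyuridine derivatives tested as substrates: 40 μL BHK21(C13) 100000g supernatant, Tris-HCl 0.05 M pH 8.0, ATP 5 mM, MgCl2 2.5 mM, no thymidine, 30 min at 37 °C. Products separated by paper electrophoresis in 0.05 M triethylammonium bicarbonate pH 7.6; radioactivity counted in the TMP region.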

The target in assay [4] is T2, Thymidine kinase 2, mitochondrial (Homo sapiens) (UniProt O00142).
T2 sequence (whole entry): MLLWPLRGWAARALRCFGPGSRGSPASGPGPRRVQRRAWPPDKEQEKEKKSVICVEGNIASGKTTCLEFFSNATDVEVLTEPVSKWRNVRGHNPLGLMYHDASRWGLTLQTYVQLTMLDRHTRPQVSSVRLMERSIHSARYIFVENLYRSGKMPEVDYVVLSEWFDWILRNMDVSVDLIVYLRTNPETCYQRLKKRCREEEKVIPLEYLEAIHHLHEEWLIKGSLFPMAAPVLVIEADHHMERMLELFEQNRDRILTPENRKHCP
The assay can be described thus: Inhibition of human mitochondrial thymidine kinase using [14C]thymidine at 0.19 mM after 10 mins by liquid scintillation spectrometer analysis relative to control in presence of Mg2+.

The target in assay [5] is T1, Thymidine kinase, cytosolic (Cricetulus griseus). Briefly: Inhibition of thymidine kinase in BHK21 (C13) cells using thymidine as substrate assessed as formation of TMP at 5 mM. It counts as cell-based. Particulars: Mesocricetus auratus. A digest of the protocol:
as §1

Assay [6] has the same target. The assay can be described thus: Inhibition of thymidine kinase in BHK21 (C13) cells using thymidine as substrate assessed as formation of TMP at 10 mM. The assay is classed as cell-based. Particulars: Mesocricetus auratus. A digest of the protocol: as §1
For assay [7] the target is unchanged. Briefly: Inhibition of thymidine kinase in BHK21 (C13) cells using thymidine as substrate assessed as formation of TMP at 1.4 mM. It counts as cell-based. Particulars: Mesocricetus auratus. A digest of the protocol:
as §1

Assay [8] has the same target. Briefly: Inhibition of thymidine kinase in BHK21 (C13) cells using thymidine as substrate assessed as formation of TMP at 0.28 mM. It counts as cell-based. As to conditions: Mesocricetus auratus. A digest of the protocol:
as §1

Assay [9] addresses T2, Thymidine kinase 2, mitochondrial (Homo sapiens). The assay can be described thus: Effect on human mitochondrial thymidine kinase using [14C]thymidine at 2 mM after 10 mins by liquid scintillation spectrometer analysis relative to control in presence of Mg2+.
For assay [10], the target named is T3, Thymidine kinase, cytosolic (Homo sapiens) (UniProt P04183).
T3 sequence (whole entry): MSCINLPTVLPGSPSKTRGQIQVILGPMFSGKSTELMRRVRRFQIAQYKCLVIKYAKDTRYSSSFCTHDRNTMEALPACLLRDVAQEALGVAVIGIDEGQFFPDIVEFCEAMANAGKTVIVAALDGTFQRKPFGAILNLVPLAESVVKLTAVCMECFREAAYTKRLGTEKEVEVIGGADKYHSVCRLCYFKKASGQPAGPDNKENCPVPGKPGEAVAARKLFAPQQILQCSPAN
Briefly: Effect on human cytoplasmic thymidine kinase using [14C]thymidine at 2 mM after 10 mins by liquid scintillation spectrometer analysis relative to control in presence of Mg2+.

In assay [11] the target is T1, Thymidine kinase, cytosolic (Cricetulus griseus). Briefly: Effect on thymidine kinase in BHK21 (C13) cells using [14C]thymidine at 5 mM after 10 mins by liquid scintillation spectrometer analysis relative to control in presence of Mg2+. The assay is classed as cell-based. Particulars: Mesocricetus auratus. The essentials: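 BHK21(C13) high-speed supernatant, 10 min at 37 °C, [14C]TMP on DEAE-cellulose disks, scintillation counting. Phosphate donors (nucleoside triphosphates 5 mM, giving 2.5 mM Mg2+ triphosphates) tested with 14.4 μM [14C]thymidine. Inhibitor assays used 0.19 mM [14C]thymidine: 5-iodo nucleosides at 0.19 mM with saturating Mg2+-ATP, or dCTP 5 mM with ATP 5 mM and MgCl2 7.5 mM.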

Assay [12] has the same target. The assay can be described thus: Inhibition of thymidine kinase in BHK21 (C13) cells using thymidine as substrate assessed as formation of TMP at 4 mM. It counts as cell-based. Particulars: Mesocricetus auratus. A digest of the protocol:
as §1

Assay [13] shares this target. The assay can be described thus: Inhibition of thymidine kinase in BHK21 (C13) cells using thymidine as substrate assessed as formation of TMP at 2 mM. The assay is classed as cell-based. As to conditions: Mesocricetus auratus. The essentials:
as §1

Assay [14] shares this target. Briefly: Inhibition of thymidine kinase in BHK21 (C13) cells using [14C]thymidine at 200 uM after 10 mins by liquid scintillation spectrometer analysis relative to control in presence of Mg2+. It counts as cell-based. As to conditions: Mesocricetus auratus.
Assay [15] shares this target. The assay can be described thus: Inhibition of thymidine kinase in BHK21 (C13) cells using thymidine as substrate assessed as formation of TMP at 0.74 mM. The assay is classed as cell-based. Particulars: Mesocricetus auratus. A digest of the protocol:
as §1

Assay [16] shares this target. Briefly: Inhibition of thymidine kinase in BHK21 (C13) cells using thymidine as substrate assessed as formation of TMP at […]. The assay is classed as cell-based. As to conditions: Mesocricetus auratus.
In assay [17] the target is T4, Thymidine kinase, cytosolic (Mus musculus, UniProt P04184).
T4 sequence (P04184 whole entry): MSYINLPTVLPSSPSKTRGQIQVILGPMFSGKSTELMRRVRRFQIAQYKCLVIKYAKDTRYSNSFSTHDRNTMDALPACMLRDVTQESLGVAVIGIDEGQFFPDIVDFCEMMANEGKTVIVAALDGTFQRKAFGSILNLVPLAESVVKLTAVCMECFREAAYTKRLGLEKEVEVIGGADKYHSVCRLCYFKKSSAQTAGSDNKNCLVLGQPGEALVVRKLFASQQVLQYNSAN
Briefly: Competitive inhibition of thymidine kinase in mouse Ehrlich's ascites cells.

One may read the inhibition as how much of the control response was suppressed. For orientation: Ki means the dissociation constant of the complex between target and ligand, obtained from inhibition or displacement. A higher Ki goes with a looser hold on the target.

Calls of active or inactive are those of the source. No cut-off for these calls is given here.

For `CCn1c(=O)c(C)cn([C@H]2C[C@H](O)[C@@H](CO)O2)c1=O`, the figures for the inhibition in [1] and in assay [2] were 26% and 13%, respectively.
The matching figures for `CCCn1c(=O)c(C)cn([C@H]2C[C@H](O)[C@@H](CO)O2)c1=O`: 34% and 16%.
With `CC(=O)NCC(O)[C@H]1O[C@@H](n2cc(C)c(=O)[nH]c2=O)C[C@@H]1O` (stereo in doubt; [14C]4b), in assay [3], the outcome was inactive.
With `Nc1nc(=O)n([C@H]2C[C@H](O)[C@@H](CO)O2)cc1I`, the inhibition in [4] amounted to 64%.
For `CCNc1ccn([C@H]2C[C@H](O)[C@@H](CO)O2)c(=O)n1`, the inhibition in assay [5] stood at 24%; in [6], 38%.
On to `O=c1[nH]c(=O)n([C@H]2C[C@H](O)[C@@H](CO)O2)cc1I`, for which the inhibition in assay [4] was determined as 31%.
For `CCS[C@H]1C[C@H](n2cc(C)c(=O)[nH]c2=O)O[C@@H]1CO`, the results for the inhibition in [7] and in assay [8] were 60% and 31%, respectively.
For the molecule `Nc1ncnc2c1ncn2[C@@H]1O[C@H](COP(=O)(O)OP(=O)(O)OP(=O)(O)O)[C@@H](O)[C@H]1O`, the Activity in assay [9], in assay [10] and in assay [11] was 100% throughout.
Take `O=C(CI)NCCC(=O)Nc1cn([C@H]2C[C@H](O)[C@@H](CO)O2)c(=O)[nH]c1=O`: the inhibition worked out at 36% in [12] and 22% in assay [13].
Turning to `Nc1ncnc2c1ncn2[C@H]1C[C@H](O)[C@@H](COP(=O)(O)OP(=O)(O)OP(=O)(O)O)O1`, the figures for the Activity in [9], in assay [10] and in assay [11] were 56%, 108% and 107%, respectively.
In the case of `CC(=O)Nc1cn([C@H]2C[C@H](O)[C@@H](COP(=O)(O)OP(=O)(O)OP(=O)(O)O)O2)c(=O)[nH]c1=O`, the inhibition entry in [14] is “Active”.
For the molecule `CCNc1cn([C@H]2C[C@H](O)[C@@H](COP(=O)(O)OP(=O)(O)OP(=O)(O)O)O2)c(=O)[nH]c1=O`, the inhibition entry in assay [14] was “Active”.
As for `Nc1ccn([C@H]2C[C@H](O)[C@@H](CO)O2)c(=O)n1`, the inhibition in assay [15] was determined as 24%; in assay [16] it was 10%.
Regarding `CCOC1N([C@H]2C[C@H](O)[C@@H](CO)O2)C(=O)NC(=O)C1(C)Br` (single isomer, unassigned), the affinity in assay [17] corresponds to a Ki of 24 µM.
